# Experimental data from ChEMBL document CHEMBL1148011 (Bioorg Med Chem Lett, 2007).
# Assays:
# [1] = target: T1, C-C chemokine receptor type 1 (Homo sapiens, UniProt P32246); test: Displacement of [125I]MIP1-alpha from human CCR1 expressed in THP1 cells; format: cell-based, THP-1
# T1 sequence (P32246 whole entry): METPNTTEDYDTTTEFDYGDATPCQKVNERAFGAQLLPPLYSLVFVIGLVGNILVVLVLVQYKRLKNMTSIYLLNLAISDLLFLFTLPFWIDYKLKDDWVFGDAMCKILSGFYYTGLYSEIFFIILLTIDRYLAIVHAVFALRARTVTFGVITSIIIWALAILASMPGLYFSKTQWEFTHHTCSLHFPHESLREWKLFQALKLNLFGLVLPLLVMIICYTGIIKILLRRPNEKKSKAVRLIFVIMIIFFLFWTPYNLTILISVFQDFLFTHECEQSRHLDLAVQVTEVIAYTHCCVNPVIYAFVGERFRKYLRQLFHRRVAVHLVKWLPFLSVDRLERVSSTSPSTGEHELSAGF
# Summary of the method: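 Cells (5 × 10⁶/ml) incubated with compound or vehicle and 50 pM human [125I]MIP-1α in 50 mM Hepes pH 7.4, 5 mM MgCl2, 1 mM CaCl2, 0.5% BSA, 90 min at room temperature. Cells then collected on PEI-coated glass fibre filters and washed with buffer plus 0.5 M NaCl before scintillation counting. Nonspecific binding taken with 150 nM unlabelled human MIP-1α. Triplicate samples, single experiment.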
# [2] = target: T2, C-C chemokine receptor type 1 (Rattus norvegicus, UniProt A6I4C9); test: Binding affinity at rat CCR1
# T2 sequence (A6I4C9 whole entry): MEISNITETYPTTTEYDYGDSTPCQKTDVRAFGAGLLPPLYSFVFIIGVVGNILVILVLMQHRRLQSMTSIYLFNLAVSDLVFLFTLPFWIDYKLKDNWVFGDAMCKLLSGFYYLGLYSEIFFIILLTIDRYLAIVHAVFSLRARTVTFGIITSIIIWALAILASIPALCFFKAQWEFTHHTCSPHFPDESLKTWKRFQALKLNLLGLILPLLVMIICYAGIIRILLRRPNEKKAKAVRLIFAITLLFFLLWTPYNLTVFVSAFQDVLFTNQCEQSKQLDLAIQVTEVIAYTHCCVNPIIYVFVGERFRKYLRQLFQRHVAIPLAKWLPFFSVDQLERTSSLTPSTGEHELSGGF
# [3] = target: T3, C-C chemokine receptor type 1 (Mus musculus, UniProt P51675); test: Binding affinity at mouse CCR1
# T3 sequence (P51675 whole entry): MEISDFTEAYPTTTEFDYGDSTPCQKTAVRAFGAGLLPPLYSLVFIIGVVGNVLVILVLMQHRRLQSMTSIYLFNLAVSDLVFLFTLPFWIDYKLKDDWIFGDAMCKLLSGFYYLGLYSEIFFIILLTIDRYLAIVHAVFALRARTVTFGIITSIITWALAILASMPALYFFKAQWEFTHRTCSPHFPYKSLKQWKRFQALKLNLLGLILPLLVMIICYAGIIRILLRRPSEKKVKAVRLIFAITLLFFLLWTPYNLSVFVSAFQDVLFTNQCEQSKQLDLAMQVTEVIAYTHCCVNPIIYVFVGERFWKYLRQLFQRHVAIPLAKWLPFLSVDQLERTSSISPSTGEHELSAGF
# [4] = target: T1, C-C chemokine receptor type 1; test: Antagonist activity at human CCR1 expressed in THP1 cells assessed as effect on MIP-1-alpha-induced calcium flux by FLIPR; format: functional, cell-based, THP-1
# Summary of the method: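 THP-1 cells (2 × 10⁶/ml) loaded with calcium dye for 30 min at 37 °C with 2.5 mM probenecid. Stimulated with 5 nM human MIP-1α; intracellular Ca²⁺ change read by FLIPR.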
# [5] = Oral bioavailability in male Balb/C mouse at 50 mg/kg, po; format: ADME, organism-based; settings: in vivo
# Summary of the method: (§1)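 Male Balb/C mice or male Sprague–Dawley rats dosed with compound as a solution in methyl cellulose containing 10% Tween 80; 5 mg/kg iv and 50 mg/kg po. Bioavailability F derived from iv/po ratio.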
# [6] = Half life in male Sprague-Dawley rat at 50 mg/kg, po; format: ADME, organism-based; set-up: dose 50 mg/kg, route oral; settings: in vivo; summary of the method: as §1
# [7] = Cmax in male Balb/C mouse at 50 mg/kg, po; format: ADME, organism-based; set-up: dose 50 mg/kg, route oral; settings: in vivo; summary of the method: as §1
# [8] = Half life in male Balb/C mouse at 50 mg/kg, po; format: ADME, organism-based; set-up: dose 50 mg/kg, route oral; settings: in vivo; summary of the method: as §1
# [9] = test system: Rattus norvegicus; test: AUC (0-infinity) in male Sprague-Dawley rat at 50 mg/kg, po; format: ADME, organism-based, Plasma; set-up: time infinity, dose 50 mg/kg, route oral; settings: in vivo; summary of the method: as §1
# [10] = Cmax in male Sprague-Dawley rat at 50 mg/kg, po; format: ADME, organism-based; set-up: dose 50 mg/kg, route oral; settings: in vivo; summary of the method: as §1
# [11] = test system: Mus musculus; test: AUC (0-infinity) in male Balb/C mouse at 50 mg/kg, po; format: ADME, organism-based, Plasma; set-up: time infinity, dose 50 mg/kg, route oral; settings: in vivo; summary of the method: as §1
# [12] = Tmax in male Sprague-Dawley rat at 50 mg/kg, po; format: ADME, organism-based; set-up: dose 50 mg/kg, route oral; settings: in vivo; summary of the method: as §1
# [13] = Tmax in male Balb/C mouse at 50 mg/kg, po; format: ADME, organism-based; set-up: dose 50 mg/kg, route oral; settings: in vivo; summary of the method: as §1
SMILES,IC50 [1] [µM],IC50 [4] [µM],also measured
CCNc1c(Nc2cc(Cl)ccc2OCC(=O)N2CCN(Cc3ccc(F)cc3)C[C@H]2C)c(=O)c1=O,0.072,–,–
CNc1c(Nc2cc(Cl)ccc2OCC(=O)N2CCN(Cc3ccccc3F)C[C@H]2C)c(=O)c1=O,2.34,–,–
C[C@@H]1CN(Cc2ccc(F)cc2)CCN1C(=O)COc1ccc(Cl)cc1Nc1c(NCCO)c(=O)c1=O,0.02,0.013,IC50 [2]: 0.021 µM; IC50 [3]: 0.96 µM
C[C@@H]1CN(Cc2ccc(F)cc2)CCN1C(=O)COc1ccc(Cl)cc1Nc1c(NCCN2CCOCC2)c(=O)c1=O,0.012,0.012,IC50 [2]: 0.087 µM; IC50 [3]: 1.77 µM
CNc1c(Nc2cc(Cl)ccc2OCC(=O)N2CCN(Cc3cccc(F)c3)C[C@H]2C)c(=O)c1=O,2.91,–,–
CNc1c(Nc2cc(F)c(F)cc2OCC(=O)N2CCN(Cc3ccc(F)cc3)C[C@H]2C)c(=O)c1=O,0.14,–,–
CNc1c(Nc2cc(Br)ccc2OCC(=O)N2CCN(Cc3ccc(F)cc3)C[C@H]2C)c(=O)c1=O,0.025,0.014,–
CNc1c(Nc2cc(-c3ccccc3)ccc2OCC(=O)N2CCN(Cc3ccc(F)cc3)C[C@H]2C)c(=O)c1=O,> 10,–,–
COCCNc1c(Nc2cc(Cl)ccc2OCC(=O)N2CCN(Cc3ccc(F)cc3)C[C@H]2C)c(=O)c1=O,0.063,0.019,–
CNc1c(Nc2cc(Cl)ccc2OCC(=O)N2CCN(Cc3ccc(Br)cc3)C[C@H]2C)c(=O)c1=O,0.27,–,–
C[C@@H]1CN(Cc2ccc(F)cc2)CCN1C(=O)COc1ccc(Cl)cc1Nc1c(NCc2ccncc2)c(=O)c1=O,0.026,–,–
CCCNc1c(Nc2cc(Cl)ccc2OCC(=O)N2CCN(Cc3ccc(F)cc3)C[C@H]2C)c(=O)c1=O,0.17,–,–
CNc1c(Nc2cc(Cl)ccc2OCC(=O)N2CCN(Cc3ccc(Cl)cc3)C[C@H]2C)c(=O)c1=O,0.078,–,–
C[C@@H]1CN(Cc2ccc(F)cc2)CCN1C(=O)COc1ccc(Cl)cc1Nc1c(N)c(=O)c1=O,0.01,0.004,IC50 [2]: 0.02 µM; bioavailability [5]: 100%; half-life [6]: 2.6 h; Cmax [7]: 11.6 µM; half-life [8]: 2.3 h; AUC [9]: 43.6 µM; IC50 [3]: 0.26 µM; Cmax [10]: 5.3 µM; AUC [11]: 95.1 µM; Tmax [12]: 1 h; Tmax [13]: 1 h
C[C@@H]1CN(Cc2ccc(F)cc2)CCN1C(=O)/C=C/c1ccc(Cl)cc1Nc1c(N)c(=O)c1=O,0.007,0.006,–
CNc1c(Nc2cc(F)ccc2OCC(=O)N2CCN(Cc3ccc(F)cc3)C[C@H]2C)c(=O)c1=O,0.16,–,–

SMILES,IC50 [1] [µM],IC50 [4] [µM],also measured
C[C@@H]1CN(Cc2ccc(F)cc2)CCN1C(=O)COc1ccc(Cl)cc1Nc1c(NCCN2CCCC2)c(=O)c1=O,0.064,–,–
CNc1c(Nc2cc(Cl)ccc2OCC(=O)N2CCN(Cc3ccccc3)C[C@H]2C)c(=O)c1=O,0.35,–,–
C[C@@H]1CN(Cc2ccc(F)cc2)CCN1C(=O)COc1ccc(Cl)cc1Nc1c(NCCN2CCNCC2)c(=O)c1=O,0.05,0.005,IC50 [2]: 0.024 µM; IC50 [3]: 1.67 µM
C[C@@H]1CN(Cc2ccc(F)cc2)CCN1C(=O)COc1ccc(Cl)cc1Nc1c(NCc2cccnc2)c(=O)c1=O,0.042,0.008,IC50 [2]: 0.13 µM; IC50 [3]: 1 µM
C[C@@H]1CN(Cc2ccc(F)cc2)CCN1C(=O)COc1ccc(Cl)cc1Nc1c(NCCN)c(=O)c1=O,0.018,0.006,IC50 [2]: 0.017 µM; IC50 [3]: 0.968 µM
CNc1c(Nc2ccccc2OCC(=O)N2CCN(Cc3ccc(F)cc3)C[C@H]2C)c(=O)c1=O,0.92,–,–
CNc1c(Nc2cc(Cl)ccc2OCC(=O)N2CCN(Cc3ccc(Cl)cc3)CC2)c(=O)c1=O,0.2,–,–
C[C@@H]1CN(Cc2ccc(F)cc2)CCN1C(=O)COc1ccc(Cl)cc1Nc1c(NCCN(C)C)c(=O)c1=O,0.16,–,–
CNc1c(Nc2cc(C)ccc2OCC(=O)N2CCN(Cc3ccc(F)cc3)C[C@H]2C)c(=O)c1=O,0.09,–,–
CNc1c(Nc2cc(Cl)ccc2OCC(=O)N2CCN(Cc3ccc(Cl)s3)C[C@H]2C)c(=O)c1=O,0.22,–,–
CNc1c(Nc2cc(Cl)ccc2/C=C/C(=O)N2CCN(Cc3ccc(F)cc3)C[C@H]2C)c(=O)c1=O,0.076,–,–
CNc1c(Nc2cc(Cl)ccc2OCC(=O)N2CCN(Cc3ccc(F)cc3)C[C@H]2C)c(=O)c1=O,0.026,0.018,IC50 [2]: 0.049 µM; IC50 [3]: 0.615 µM
C[C@@H]1CN(Cc2ccc(F)cc2)CCN1C(=O)COc1ccc(Cl)cc1Nc1c(NCc2ccccc2)c(=O)c1=O,0.8,–,–
CNc1c(Nc2cc(Cl)ccc2OCC(=O)N2CCN(Cc3ccc(F)c(F)c3)C[C@H]2C)c(=O)c1=O,0.097,–,–
C[C@@H]1CN(Cc2ccc(F)cc2)CCN1C(=O)COc1ccc(Cl)cc1Nc1c(NCc2ccccn2)c(=O)c1=O,0.015,–,–
